{"data": "Experimental data gathered from unrelated publications", "target": "Mu-type opioid receptor (Oprm1, Rattus norvegicus, UniProt P33535)", "note": "Each line is one published result; the experiments were not run side by side."}
{"Compound": "NC(N)=Nc1ccc2[nH]c3c(c2c1)C[C@@]1(O)[C@H]2Cc4ccc(O)c5c4[C@@]1(CCN2CC1CC1)[C@H]3O5", "read-out": "ligand displacement", "method": "radioligand", "setting": "cell membranes", "Ki": "9.04 nM"}
{"Compound": "Cc1cc(O)cc(C)c1C[C@H](C)C(=O)N[C@@H]1C/C=C/CC[C@@H](C(N)=O)NC(=O)[C@H](Cc2ccccc2)NC(=O)[C@H](Cc2ccccc2)NC1=O", "read-out": "ligand displacement", "method": "radioligand", "setting": "cell membranes", "Ki": "323 nM"}
{"Compound": "Cc1cc(O)cc(C)c1C[C@H](N)C(=O)N1CCc2ccc(Cc3cccc([N+](=O)[O-])c3)cc2C1", "read-out": "ligand displacement", "method": "radioligand", "setting": "cell membranes", "Ki": "3.1 nM"}
{"Compound": "Cc1cc(O)cc(C)c1C[C@H](N)C(=O)N1Cc2ccccc2CC1C(=O)NCC(=O)NC(Cc1ccc(Cl)cc1)C(=O)N(C)CCC[C@@]1(c2ccc(F)cc2)OCc2cc(C#N)ccc21 (stereo in doubt)", "read-out": "cell-free assay", "Ki": "35 nM"}
{"Compound": "Cc1cccc(C)c1C[C@H](NC(=O)[C@@H](CCCNC(=N)N)NC(=O)[C@@H](N)Cc1c(C)cc(O)cc1C)C(=O)N[C@@H](CCCCN)C(N)=O", "read-out": "ligand displacement", "method": "radioligand", "setting": "cell membranes", "Ki": "0.00935 nM"}
{"Compound": "CCCC[C@@H](NC(=O)[C@@H](N)Cc1ccc(O)cc1)C(=O)NCC(=O)N[C@@H](Cc1ccc(F)cc1)C(=O)N(C)CCC[C@@]1(c2ccc(F)cc2)OCc2cc(C#N)ccc21", "read-out": "cell-free assay", "Ki": "16 nM"}
{"Compound": "Cc1cc(O)cc(C)c1C[C@H](N)C(=O)N1CCc2ccc(Cc3ccc(N)cc3)cc2C1", "read-out": "ligand displacement", "method": "radioligand", "setting": "cell membranes", "Ki": "47 nM"}
{"Compound": "Oc1cccc([C@]23CCC[C@H]([C@H]2O)N(CC=Cc2ccccc2)CC3)c1", "read-out": "ligand displacement", "method": "radioligand", "Ki": "0.74 nM"}
{"Compound": "Cc1cc(O)cc(C)c1C[C@H](N)C(=O)N1CCc2ccc(Cc3ccccc3N)cc2C1", "read-out": "ligand displacement", "method": "radioligand", "setting": "cell membranes", "Ki": "2.1 nM"}
{"Compound": "Cc1cc(C)c(C[C@H](NC(=O)[C@@H](CCCNC(=N)N)NC(=O)[C@@H](N)Cc2c(C)cc(O)cc2C)C(=O)N[C@@H](CCCCN)C(N)=O)c(C)c1", "read-out": "ligand displacement", "method": "radioligand", "setting": "cell membranes", "Ki": "0.158 nM"}
{"Compound": "CCCC[C@@H](NC(=O)[C@@H](N)Cc1c(C)cc(O)cc1C)C(=O)NCC(=O)N[C@@H](Cc1ccc(F)cc1)C(=O)N(C)CCC[C@@]1(c2ccc(F)cc2)OCc2cc(C#N)ccc21", "read-out": "cell-free assay", "Ki": "1 nM"}
{"Compound": "Cc1cc(O)cc(C)c1C[C@H](N)C(=O)N1CCc2ccc(Cc3ccccc3[N+](=O)[O-])cc2C1", "read-out": "ligand displacement", "method": "radioligand", "setting": "cell membranes", "Ki": "10 nM"}
{"Compound": "C[C@@H](NC(=O)[C@@H](N)Cc1ccc(O)cc1)C(=O)NCC(=O)N[C@H](CC(=O)NNC(=O)C[C@H](Cc1ccccc1)NC(=O)CNC(=O)[C@@H](C)NC(=O)[C@@H](N)Cc1ccc(O)cc1)Cc1ccccc1", "read-out": "ligand displacement", "method": "radioligand", "Ki": "1.1 nM"}
{"Compound": "N=C(N)NCCC[C@@H]1NC(=O)[C@H](Cc2ccc(O)cc2)NC(=O)[C@@H](CCCCN)NC(=O)[C@@H](Cc2ccccc2)NC1=O", "read-out": "ligand displacement", "method": "radioligand", "setting": "cell membranes", "Ki": "171 nM"}
